Measurements from ChEMBL document CHEMBL1127066, “Discovery and structure-activity relationship of a series of 1-carba-1-dethiacephems exhibiting activity against methicillin-resistant Staphylococcus aureus” (J Med Chem, 1993).
Values after ≈ are worked out from the molar mass of the structure shown.

Legend:
Haemophilus influenzae = experiment: In vitro antimicrobial activity against Haemophilus influenzae C.L. strain; format: functional
Staphylococcus aureus [1] = experiment: In vitro antimicrobial activity against Staphylococcus aureus X1.1 strain; format: functional
Pseudomonas aeruginosa [2] = experiment: Antimicrobial activity against Pseudomonas PS18 strain; format: functional
Pseudomonas aeruginosa [3] = experiment: In vitro antimicrobial activity against Pseudomonas X239 strain; format: functional
Staphylococcus aureus [4] = experiment: In vitro antimicrobial activity against Staphylococcus aureus S13E strain; format: functional
[5] = system: Staphylococcus epidermidis; experiment: In vitro antimicrobial activity against Staphylococcus epidermidis 222 strain; format: functional
Streptococcus pneumoniae = experiment: In vitro antimicrobial activity against Streptococcus pneumoniae PARK strain; format: functional
Klebsiella = experiment: In vitro antimicrobial activity against Klebsiella X26 strain; format: functional
Staphylococcus aureus [6] = experiment: In vitro antimicrobial activity against Staphylococcus aureus X400 strain; format: functional
Enterobacter cloacae = experiment: In vitro evaluation of antimicrobial activity against Enterobacter cloacae EB5 strain; format: functional
Escherichia coli = experiment: In vitro evaluation of antimicrobial activity against Escherichia coli EC14 strain; format: functional
[7] = system: Staphylococcus epidermidis; experiment: In vitro antimicrobial activity against Staphylococcus epidermidis 270 strain; format: functional
Staphylococcus aureus [8] = experiment: Minimum inhibitory concentration against methicillin-resistant Staphylococcus aureus 430 (MRSA) in vitro using trypticase soy broth (TSB) with 4% NaCl; format: functional
[9] = Tested against penicillin binding protein 2a (PBP2a) enzyme.
Staphylococcus aureus [10] = experiment: Minimum inhibitory concentration against methicillin-resistant Staphylococcus aureus 430 (MRSA) in vitro using trypticase soy broth (TSB); format: functional
Rattus norvegicus = organism: Rattus norvegicus; experiment: In vitro plasma protein binding was evaluated using Sprauge-Dawley rat at 20 ug/mL; format: ADME
Summary of the method: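 Binding was measured by ultrafiltration (Centrifree micropartition) in pooled plasma (ICR mouse, Sprague–Dawley rat, rhesus monkey or human) at a drug concentration of 20 μg/mL.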

SMILES | MIC (Haemophilus influenzae) | MIC (Staphylococcus aureus [1]) | MIC (Pseudomonas aeruginosa [2]) | MIC (Pseudomonas aeruginosa [3]) | MIC (Staphylococcus aureus [4]) | MIC [5] | MIC (Streptococcus pneumoniae) | MIC (Klebsiella) | MIC (Staphylococcus aureus [6]) | MIC (Enterobacter cloacae) | MIC (Escherichia coli) | MIC [7] | MIC (Staphylococcus aureus [8]) | IC50 [9] | MIC (Staphylococcus aureus [10]) | Bound (Rattus norvegicus)
C[n+]1ccc2sc(SC3=C(C(=O)[O-])N4C(=O)[C@@H]([N-]C(=O)/C(=N/OCCF)c5csc(N)n5)[C@H]4CC3)nc2c1.[Na+] | 0.06 µg/mL | 2 µg/mL | 32 µg/mL | 32 µg/mL | 16 µg/mL | 2 µg/mL | 0.15 µg/mL | 0.03 µg/mL | 128 µg/mL | 4 µg/mL | 0.25 µg/mL | 8 µg/mL |  |  |  | 
Nc1nc(/C(=N\OCCF)C(=O)N[C@@H]2C(=O)N3C(C(=O)[O-])=C(Sc4nc5c(N)ncnc5s4)CC[C@H]23)cs1.[Na+] | 0.03 µg/mL | 0.125 µg/mL | 64 µg/mL | > 128 µg/mL | 16 µg/mL | 0.5 µg/mL | < 0.008 µg/mL | 0.03 µg/mL | 32 µg/mL | 1 µg/mL | 0.25 µg/mL | 2 µg/mL |  |  |  | 
Nc1nc(/C(=N\OCCF)C(=O)N[C@@H]2C(=O)N3C(C(=O)[O-])=C(Sc4nc5cccnc5s4)CC[C@H]23)cs1.[Na+] | 0.03 µg/mL | 0.25 µg/mL | 64 µg/mL | > 128 µg/mL | 8 µg/mL | 1 µg/mL | < 0.008 µg/mL | 0.03 µg/mL | 16 µg/mL | 2 µg/mL | 0.25 µg/mL | 4 µg/mL |  |  |  | 
Nc1nc(/C(=N\OCCF)C(=O)N[C@@H]2C(=O)N3C(C(=O)[O-])=C(Sc4nc(-c5cccnc5)cs4)CC[C@H]23)cs1.[Na+] | 0.015 µg/mL | 0.25 µg/mL | 64 µg/mL | > 128 µg/mL | 8 µg/mL | 0.5 µg/mL | < 0.008 µg/mL | 0.03 µg/mL | 32 µg/mL | 2 µg/mL | 0.25 µg/mL | 2 µg/mL |  |  |  | 
Nc1nc(/C(=N\OCCF)C(=O)N[C@@H]2C(=O)N3C(C(=O)[O-])=C(Sc4nc(-c5ccncc5)cs4)CC[C@H]23)cs1.[Na+] | 0.03 µg/mL | 0.125 µg/mL | > 128 µg/mL | > 128 µg/mL | 8 µg/mL | 0.5 µg/mL | < 0.008 µg/mL | 0.03 µg/mL | 32 µg/mL | 2 µg/mL | 0.25 µg/mL | 2 µg/mL |  |  |  | 
Nc1nc(/C(=N\OCCF)C(=O)N[C@@H]2C(=O)N3C(C(=O)[O-])=C(Sc4nc(-c5ccccc5)cs4)CC[C@H]23)cs1.[Na+] | 0.03 µg/mL | 0.125 µg/mL | 64 µg/mL | 8 µg/mL | 4 µg/mL | 0.25 µg/mL | < 0.008 µg/mL | 0.015 µg/mL | 4 µg/mL | 1 µg/mL | 0.25 µg/mL | 0.5 µg/mL |  |  |  | 
Nc1nc(/C(=N\OCCF)C(=O)N[C@@H]2C(=O)N3C(C(=O)[O-])=C(Sc4nc5ccccc5s4)CC[C@H]23)cs1.[Na+] | 0.03 µg/mL | 0.125 µg/mL | 128 µg/mL | 16 µg/mL | 4 µg/mL | 0.25 µg/mL | < 0.008 µg/mL | 0.03 µg/mL | 4 µg/mL | 1 µg/mL | 0.25 µg/mL | 0.5 µg/mL | 1 µg/mL | 3.5 µg/mL | 0.5 µg/mL | 
Cc1cnc(SC2=C(C(=O)[O-])N3C(=O)[C@@H](NC(=O)/C(=N/OCCF)c4csc(N)n4)[C@H]3CC2)s1.[Na+] | < 0.008 µg/mL | 0.5 µg/mL | 32 µg/mL | 64 µg/mL | 32 µg/mL | 1 µg/mL | < 0.008 µg/mL | 0.03 µg/mL | 128 µg/mL | 2 µg/mL | 0.5 µg/mL | 4 µg/mL |  |  |  | 
Nc1nc(/C(=N\OCCF)C(=O)N[C@@H]2C(=O)N3C(C(=O)[O-])=C(Sc4nc5cncnc5s4)CC[C@H]23)cs1.[Na+] | 0.03 µg/mL | 0.125 µg/mL | 128 µg/mL | 128 µg/mL | 8 µg/mL | 0.5 µg/mL | < 0.008 µg/mL | 0.03 µg/mL | 16 µg/mL | 2 µg/mL | 0.25 µg/mL | 2 µg/mL |  |  |  | 
Nc1nc(/C(=N\OCCF)C(=O)N[C@@H]2C(=O)N3C(C(=O)[O-])=C(Sc4nc5ccncc5s4)CC[C@H]23)cs1.[Na+] | 0.015 µg/mL | 0.125 µg/mL | 64 µg/mL | > 128 µg/mL | 4 µg/mL | 0.5 µg/mL | < 0.008 µg/mL | 0.06 µg/mL | 8 µg/mL | 2 µg/mL | 0.25 µg/mL | 2 µg/mL |  |  |  | 
Nc1nc(/C(=N\OCCF)C(=O)N[C@@H]2C(=O)N3C(C(=O)[O-])=C(Sc4nc5cc(Cl)ccc5s4)CC[C@H]23)cs1.[Na+] | 0.06 µg/mL | 0.125 µg/mL | 64 µg/mL | > 128 µg/mL | 4 µg/mL | 0.5 µg/mL | < 0.008 µg/mL | 0.06 µg/mL | 8 µg/mL | 2 µg/mL | 0.25 µg/mL | 0.5 µg/mL |  |  |  | 
CCOC(=O)c1csc(SC2=C(C(=O)[O-])N3C(=O)[C@@H](NC(=O)/C(=N/OCCF)c4csc(N)n4)[C@H]3CC2)n1.[Na+] | 0.06 µg/mL | 1 µg/mL | 128 µg/mL | > 128 µg/mL | 16 µg/mL | 2 µg/mL | < 0.008 µg/mL | 0.06 µg/mL | 32 µg/mL | 4 µg/mL | 0.5 µg/mL | 2 µg/mL |  |  |  | 
Cn1c(SC2=C(C(=O)[O-])N3C(=O)[C@@H](NC(=O)/C(=N/OCCF)c4csc(N)n4)[C@H]3CC2)n[nH]c(=O)c1=O.[Na+] | 0.03 µg/mL | 0.5 µg/mL | 32 µg/mL | 32 µg/mL | 64 µg/mL | 2 µg/mL | 0.015 µg/mL | 0.06 µg/mL | 128 µg/mL | 0.5 µg/mL | 0.06 µg/mL | 8 µg/mL |  |  |  | 
Nc1nc(/C(=N\OCCF)C(=O)N[C@@H]2C(=O)N3C(C(=O)[O-])=C(Sc4nc(-c5ccccn5)cs4)CC[C@H]23)cs1.[Na+] | 0.03 µg/mL | 0.25 µg/mL | 64 µg/mL | 32 µg/mL | 16 µg/mL | 0.5 µg/mL | < 0.008 µg/mL | 0.03 µg/mL | 32 µg/mL | 2 µg/mL | 0.5 µg/mL | 2 µg/mL |  |  |  | 
Nc1nc(/C(=N\OCCF)C(=O)N[C@@H]2C(=O)N3C(C(=O)[O-])=C(Sc4nccs4)CC[C@H]23)cs1.[Na+] | < 0.008 µg/mL | 0.25 µg/mL | 32 µg/mL | 128 µg/mL | 16 µg/mL | 0.5 µg/mL | < 0.008 µg/mL | < 0.008 µg/mL | 64 µg/mL | 1 µg/mL | 0.125 µg/mL | 4 µg/mL |  |  |  | 
CO/N=C(\C(=O)N[C@@H]1C(=O)N2C(C(=O)O)=C(COC(C)=O)CS[C@H]12)c1csc(N)n1 [CEFOTAXIME] | 0.015 µg/mL (≈ 0.0329 µM) | 2 µg/mL (≈ 4.39 µM) | 16 µg/mL (≈ 35.1 µM) | 8 µg/mL (≈ 17.6 µM) | 8 µg/mL (≈ 17.6 µM) | 2 µg/mL (≈ 4.39 µM) | 0.015 µg/mL (≈ 0.0329 µM) | < 0.008 µg/mL | 64 µg/mL (≈ 141 µM) | 0.25 µg/mL (≈ 0.549 µM) | 0.03 µg/mL (≈ 0.0659 µM) | 8 µg/mL (≈ 17.6 µM) |  |  |  | 88.5%
